Data on one compound can be found in ChEMBL document CHEMBL1157623, “Benzyl 1,2,3,5,11,11a-hexahydro-3,3-dimethyl-1-oxo-6H-imidazo[3',4':1,2]pyridin[3,4-b]indole-2-substituted acetates: One-pot-preparation, anti-tumor activity, docking toward DNA and 3D QSAR analysis” (Bioorg Med Chem, 2010).

In data set [1] the test system is PC-3. Description: Antiproliferative activity against human PC3 cells after 3 days by sulforhodamine B assay. Type of data set: functional, cell-based. To be noted: PC-3, 72 h. Summed up: (§1)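 Freshly trypsinized cells seeded at 5000 per well; compounds added from DMSO-diluted stock at 60, 6, 0.6, 0.06 and 0.006 µM. After 3 days, attached cells were fixed with cold 10% trichloroacetic acid, stained with 0.4% sulforhodamine B, the bound dye solubilized, and absorbance read at 562 nm. IC50 is the concentration reducing cell growth by 50%, averaged from at least three independent determinations.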
A general note: Sulforhodamine B stains cellular protein and so reports cell mass.

The test system of data set [2] is Mus musculus. Description: Toxicity in ICR mouse assessed as change in kidney weight at 10 to 500 mg/kg, ip measured on day 7 post dose by necroscopy. Type of data set: organism-based. The conditions noted are these: in vivo. Set-up: dose 10-500 mg/kg, route intraperitoneal.
Data set [3] relates to MCF7. Briefly: Antiproliferative activity against human MCF7 cells after 3 days by sulforhodamine B assay. Type of data set: functional, cell-based. To be noted: MCF7, 72 h. In a few lines:
as §1

Data set [4] has as its system Mus musculus. Briefly: Toxicity in ICR mouse xenografted with mouse S180 cells assessed as body weight at 1 mg/kg, ip administered 24 hrs after tumor implantation daily for 7 consecutive days measured after 24 hrs of last dose (Rvb=33.3 +/- 2.32 g). Type of data set: organism-based, CCRF S-180. Also noted: dose 1 mg/kg, route intraperitoneal. The conditions noted are these: in vivo.

In data set [5] the test system is Mus musculus. Briefly: Toxicity in ICR mouse assessed as change in heart weight at 10 to 500 mg/kg, ip measured on day 7 post dose by necroscopy. Also noted: dose 10-500 mg/kg, route intraperitoneal. Type of data set: organism-based. The conditions noted are these: in vivo.
The subject of data set [6] is Mus musculus. Description: Neurotoxicity in ICR mouse assessed as occurrence of neurotoxic behavior at 10 to 500 mg/kg, ip measured up to 7 days post dose. Type of data set: toxicity, organism-based. Also noted: dose 10-500 mg/kg, route intraperitoneal. To be noted: in vivo, 168 h. Summed up:
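Healthy ICR mice, 10–12 weeks old, 12 per group (six male, six female), fasted overnight with water available. Single ip injection of 10, 100 or 500 mg/kg in 0.2 mL 0.9% saline. Monitored continuously up to 7 days for abnormal behavior (tremor, twitch, jumping, tetanus, supination) or death. Sacrificed on day 7; heart, liver and kidneys checked macroscopically.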

Data set [7] concerns Mus musculus. Briefly: Toxicity in ICR mouse assessed as mortality up to 500 mg/kg, ip measured after 7 days post dose. It counts as organism-based. Set-up: dose 500 mg/kg, route intraperitoneal. The conditions noted are these: in vivo, 168 h. In a few lines:
(§2)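 ICR mice, 10–12 weeks old, of both sexes (six males and six females, 12 per group), housed at 21 °C and fasted overnight with water available. They received a single ip injection of 10, 100 or 500 mg/kg in 0.2 mL 0.9% saline. Mice were watched continuously for 7 days for neurotoxic behaviour or death, then killed on day 7 and checked macroscopically (heart, liver, kidneys). LD50 was estimated graphically.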

For data set [8], the system named is KB. Description: Antiproliferative activity against human KB cells after 3 days by sulforhodamine B assay. Type of data set: functional, cell-based. To be noted: 72 h. In a few lines:
as §1

Data set [9] concerns Mus musculus. Briefly: Toxicity in ICR mouse xenografted with mouse S180 cells assessed as heart weight at 1 mg/kg, ip administered 24 hrs after tumor implantation daily for 7 consecutive days measured after 24 hrs of last dose (Rvb=0.17 +/- 0.01 g). It counts as organism-based, CCRF S-180. Set-up: dose 1 mg/kg, route intraperitoneal. The conditions noted are these: in vivo.

The subject of data set [10] is Mus musculus. Briefly: Toxicity in ICR mouse assessed as change in liver weight at 10 to 500 mg/kg, ip measured on day 7 post dose by necroscopy. Type of data set: organism-based. To be noted: in vivo. Also noted: dose 10-500 mg/kg, route intraperitoneal.
Data set [11] relates to Mus musculus. Briefly: Toxicity in ICR mouse xenografted with mouse S180 cells assessed as brain weight at 1 mg/kg, ip administered 24 hrs after tumor implantation daily for 7 consecutive days measured after 24 hrs of last dose (Rvb=0.31 +/- 0.01 g). To be noted: in vivo. Type of data set: organism-based, CCRF S-180. Also noted: dose 1 mg/kg, route intraperitoneal.
The test system of data set [12] is CCRF S-180. Briefly: Antitumor activity against mouse S180 cells xenografted in ICR mouse assessed as tumor weight at 0.1 mg/kg, ip administered 24 hrs after tumor implantation daily for 7 consecutive days measured after 24 hrs of last dose (Rvb=1.602 +/- 0.391 g). The conditions noted are these: route intraperitoneal. Type of data set: functional.
The test system of data set [13] is CCRF S-180. Briefly: Antitumor activity against mouse S180 cells xenografted in ICR mouse assessed as tumor weight at 1 mg/kg, ip administered 24 hrs after tumor implantation daily for 7 consecutive days measured after 24 hrs of last dose (Rvb=1.602 +/- 0.391 g). Type of data set: functional. To be noted: route intraperitoneal.
The subject of data set [14] is Mus musculus. Description: Toxicity in ICR mouse xenografted with mouse S180 cells assessed as spleen weight at 1 mg/kg, ip administered 24 hrs after tumor implantation daily for 7 consecutive days measured after 24 hrs of last dose (Rvb=0.22 +/- 0.04 g). It counts as organism-based, CCRF S-180. Set-up: dose 1 mg/kg, route intraperitoneal. The conditions noted are these: in vivo.

The subject of data set [15] is CCRF S-180. Briefly: Antitumor activity against mouse S180 cells xenografted in ICR mouse assessed as tumor weight at 0.01 mg/kg, ip administered 24 hrs after tumor implantation daily for 7 consecutive days measured after 24 hrs of last dose (Rvb=1.602 +/- 0.391 g). To be noted: route intraperitoneal. Type of data set: functional.
The nature of data set [16]: Antiproliferative activity against human KBVIN cells after 3 days by sulforhodamine B assay. Type of data set: functional, cell-based. To be noted: 72 h. Summed up: as §1
A short description of data set [17]: Lipophilicity, log K at 10 uM after 40 mins by HPLC analysis. It counts as physicochemical. In a few lines: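 Sample at 10^-5 M analysed by reversed-phase C18 HPLC, eluted with CH3OH/H2O 0.7/0.3 at 1 mL/min for 40 min, UV detection at 254.8 nm. Retention time tR recorded; acetone peak taken as t0 (1.591 min). Log K = Log[(tR − t0)/t0].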
Data set [18] can be described thus: Toxicity in ip dosed ICR mouse measured after 7 days post dose. Type of data set: organism-based. To be noted: in vivo. Summed up: as §2
In data set [19] the test system is Mus musculus. Briefly: Toxicity in ICR mouse xenografted with mouse S180 cells assessed as femur weight at 1 mg/kg, ip administered 24 hrs after tumor implantation daily for 7 consecutive days measured after 24 hrs of last dose (Rvb=0.056 +/- 0.006 g). To be noted: in vivo. Set-up: dose 1 mg/kg, route intraperitoneal. It counts as organism-based, CCRF S-180.
In data set [20] the test system is CCRF S-180. Briefly: Antitumor activity against mouse S180 cells xenografted in ip dosed ICR mouse assessed as decrease in tumor weight administered 24 hrs after tumor implantation daily for 7 consecutive days measured after 24 hrs of last dose. It counts as functional, organism-based.
Data set [21] concerns Mus musculus. Description: Toxicity in ICR mouse xenografted with mouse S180 cells assessed as liver weight at 1 mg/kg, ip administered 24 hrs after tumor implantation daily for 7 consecutive days measured after 24 hrs of last dose (Rvb=2.36 +/- 0.20 g). Type of data set: organism-based, CCRF S-180. Also noted: dose 1 mg/kg, route intraperitoneal. The conditions noted are these: in vivo.

The subject of data set [22] is Mus musculus. Briefly: Toxicity in ICR mouse xenografted with mouse S180 cells assessed as kidney weight at 1 mg/kg, ip administered 24 hrs after tumor implantation daily for 7 consecutive days measured after 24 hrs of last dose (Rvb=0.23 +/- 0.02 g). It counts as organism-based, CCRF S-180. Set-up: dose 1 mg/kg, route intraperitoneal. The conditions noted are these: in vivo.

Data set [23] concerns A549. Briefly: Antiproliferative activity against human A549 cells after 3 days by sulforhodamine B assay. Type of data set: functional, cell-based. The conditions noted are these: A549, 72 h. Summed up:
as §1

With `CC1(C)N2Cc3[nH]c4ccccc4c3C[C@H]2C(=O)N1[C@@H](CC(=O)OCc1ccccc1)C(=O)OCc1ccccc1`, the IC50 (as a rule, the concentration at which inhibition is half-maximal) came to 0.04 µM in data set [1]; 7.01 µM in data set [3]; 36.3 µM in data set [8]; 38.6 µM in data set [16]; 0.15 µM in [23]. For the same compound, the Activity result in data set [2] is reported as “Non-toxic”; in [4] it was 33.37 g; in data set [5] it was “Non-toxic”; in [6], “Non-toxic”; in data set [7] it was “Non-toxic”; in [9], 0.17 g. Besides, the Activity entry in [10] is on record as “Non-toxic”; in [11], 0.31 g; in [12], 1.013 g; in [13] it was 0.746 g; in data set [14] it was 0.24 g; in [15], 1.305 g. Moreover, the Activity in [19] is 0.057 g; in [20], “Dose-dependent effect”; in data set [21], 2.26 g; in [22] it was 0.23 g. Further, the “log K” value in data set [17] is on record as 0.96. Further, the LD50 (in general, the dose at which mortality reaches 50%) at 168 h in [18] was more than 500 mg/kg.
